Assay [1] deals with Monoglyceride lipase (Homo sapiens) (UniProt Q99685). In words: Inhibition of MGL in human recombinant MGL.
In assay [2] the target is T1, Fatty-acid amide hydrolase 1 (Rattus norvegicus, UniProt P97612).
T1 sequence (P97612 whole entry): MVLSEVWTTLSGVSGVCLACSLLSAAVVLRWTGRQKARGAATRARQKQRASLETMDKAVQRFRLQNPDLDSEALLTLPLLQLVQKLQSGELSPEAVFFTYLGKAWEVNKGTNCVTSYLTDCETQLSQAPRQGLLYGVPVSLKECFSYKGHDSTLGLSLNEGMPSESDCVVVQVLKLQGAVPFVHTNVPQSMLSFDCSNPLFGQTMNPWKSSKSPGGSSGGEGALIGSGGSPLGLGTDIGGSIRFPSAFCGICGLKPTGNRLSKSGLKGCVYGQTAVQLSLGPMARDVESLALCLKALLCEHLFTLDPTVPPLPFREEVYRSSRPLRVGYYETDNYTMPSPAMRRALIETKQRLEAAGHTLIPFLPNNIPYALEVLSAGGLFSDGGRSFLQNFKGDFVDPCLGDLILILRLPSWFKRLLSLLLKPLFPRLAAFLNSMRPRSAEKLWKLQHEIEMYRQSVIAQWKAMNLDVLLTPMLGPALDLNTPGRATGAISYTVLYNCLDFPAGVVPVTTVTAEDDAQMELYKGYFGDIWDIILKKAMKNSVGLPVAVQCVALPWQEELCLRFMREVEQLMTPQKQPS
In words: Inhibition of FAAH in Wistar rat cerebral membrane by liquid scintillation counting. It is filed as cell membranes. The method in brief: (§1)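 Rat brain homogenate (10,000g supernatant from male Wistar forebrain, 8 weeks old), 18 µg protein, preincubated with inhibitor in DMSO (≤5% v/v) for 10 min at 37 °C in 0.1 M potassium phosphate pH 7.4 with 0.5% fatty-acid-free BSA. Then 2 µM AEA carrying [ethanolamine-1-3H]AEA is added for 10 min at 37 °C. The reaction is stopped with ethyl acetate and aqueous [3H]ethanolamine is counted. IC50 comes from a variable-slope sigmoidal fit, three experiments in duplicate; single-point values are the mean of two experiments in duplicate.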

The target in assay [3] is T2, Monoglyceride lipase (Rattus norvegicus) (UniProt Q8R431).
T2 sequence (whole entry): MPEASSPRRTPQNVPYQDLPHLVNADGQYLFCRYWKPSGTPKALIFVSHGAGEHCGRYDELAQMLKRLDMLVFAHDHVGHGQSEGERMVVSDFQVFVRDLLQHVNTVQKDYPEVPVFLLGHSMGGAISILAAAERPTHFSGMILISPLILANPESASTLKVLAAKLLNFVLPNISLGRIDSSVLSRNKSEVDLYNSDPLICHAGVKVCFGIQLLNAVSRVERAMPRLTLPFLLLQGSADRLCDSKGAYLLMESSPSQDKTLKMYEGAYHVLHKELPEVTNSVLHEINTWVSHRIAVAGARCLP
In words: Inhibition of MGL in Wistar rat cerebral membrane at 100 uM by HPLC. It is filed as cell membranes. The method in brief: (§2)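 Incubation is 90 min at 25 °C with 5 µg protein, 50 µM 2-AG, 100 mM NaCl and 5 mM MgCl2. The reaction is stopped with acidified acetonitrile (pH 3.0). 2-AG, 1(3)-AG and arachidonic acid are quantified by reversed-phase HPLC with UV at 211 nm. IC50 comes from a variable-slope fit, three experiments in duplicate; percentages are the mean of two in duplicate.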

The target in assay [4] is T3, Fatty-acid amide hydrolase 1 (Rattus norvegicus) (UniProt P97612).
T3 sequence (whole entry): T1 sequence (P97612 whole entry)
In words: Inhibition of FAAH in Wistar rat cerebral membrane at 0.1 uM by liquid scintillation counting. It is filed as cell membranes. The method in brief:
as §1

Assay [5] addresses T4, Monoglyceride lipase (Rattus norvegicus, UniProt Q8R431).
T4 sequence (Q8R431 whole entry): T2 sequence (whole entry)
In words: Inhibition of MGL in Wistar rat cerebral membrane by HPLC. The class given is cell membranes. The method in brief:
as §2

Assay [6] has as its target T2, Monoglyceride lipase (Rattus norvegicus). As to the kind of experiment: Inhibition of MGL in Wistar rat cerebral membrane assessed as residual activity at 1 mM by HPLC; values are per cent of control.
Assay [7] deals with T5, Monoglyceride lipase (Homo sapiens) (UniProt Q99685).
T5 sequence (whole entry): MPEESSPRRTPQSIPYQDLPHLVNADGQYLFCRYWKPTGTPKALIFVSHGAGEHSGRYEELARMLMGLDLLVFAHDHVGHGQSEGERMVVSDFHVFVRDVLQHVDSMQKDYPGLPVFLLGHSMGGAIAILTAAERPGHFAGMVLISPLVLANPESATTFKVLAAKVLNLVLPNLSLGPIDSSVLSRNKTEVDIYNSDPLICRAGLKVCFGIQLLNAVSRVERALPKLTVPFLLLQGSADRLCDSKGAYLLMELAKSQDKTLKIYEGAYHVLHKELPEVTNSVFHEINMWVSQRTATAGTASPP
In words: Irreversible inhibition of human MGL at 0.3 uM by liquid scintillation counting. The method in brief: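 Reversibility was tested on human recombinant MGL. The enzyme was preincubated with inhibitor at 50-fold the activity-assay enzyme level, then diluted […] into Tris-HCl pH 7.4/EDTA buffer with 50 μM 2-OG including [³H]2-OG. Samples taken at 0–60 min were stopped with cold ethyl acetate, and aqueous [³H]glycerol was counted by liquid scintillation. Activity was compared with DMSO vehicle over three independent experiments in duplicate.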

In assay [8] the target is T2, Monoglyceride lipase (Rattus norvegicus). In words: Inhibition of MGL in Wistar rat cerebral membrane at 1 mM by HPLC. The class given is cell membranes. The method in brief:
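Rat cerebellar membranes were prepared by sucrose homogenisation, differential centrifugation and washing. […] Reactions were stopped with acidified acetonitrile (pH 3.0). 2-AG, 1(3)-AG and arachidonic acid were quantified by reversed-phase HPLC (UV 211 nm peak areas). Remaining activity is reported.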

For assay [9], the target named is Monoglyceride lipase (Rattus norvegicus) (UniProt Q8R431). As to the kind of experiment: Inhibition of MGL 2-AG hydrolysis in rat cerebellar membranes by liquid scintillation counting.
Assay [10] concerns the target T2, Monoglyceride lipase (Rattus norvegicus). The following applies: Wistar, 100 uM.
Assay [11] deals with T1, Fatty-acid amide hydrolase 1. As to the kind of experiment: Inhibition of FAAH-mediated anandamide hydrolysis in rat brain membrane. The class given is cell membranes.
For assay [12], the target named is T2, Monoglyceride lipase (Rattus norvegicus). As to the kind of experiment: Inhibition of MGL in Wistar rat cerebral membrane at 30 uM by HPLC. The class given is cell membranes. The method in brief:
as §2

The IC50 is the concentration needed to halve the response being measured. In general, inhibition refers to the change of the read-out against control, counted positive when it falls. In general, residual activity refers to the activity still measured, relative to the control.

SMILES strings stand for the structures. The source made the active and inactive calls. No cut-off for these calls is given here.

On to `CCCCCCCCCCCCNC(=O)Oc1ccccc1-c1csnn1`, for which the values for the IC50 in [1] and in assay [2] were 18000 nM and 50 nM, respectively.

In turn, `CCCCCCNC(=O)Oc1ccc(C2=NCCS2)cc1` returned an IC50 in assay [2] of 8.2 nM.

Regarding `CCCCCCCCCCCCNC(=O)Oc1ccccc1`, the inhibition in [3] is 36%.

The compound `O=C(Nc1ccc([N+](=O)[O-])cc1)OC1CCCCC1` registered an inhibition in [4] of 9%. Also, in assay [3], the inhibition entry was “inactive”.

`CCCCNC(=O)Oc1ccc(C#N)cc1`: the inhibition in [4] amounted to 25%.

`COC(=O)c1ccc(OC(=O)NC2CCCCC2)cc1`: the IC50 in assay [5] is 14000 nM. The same compound had an inhibition in assay [4] of 41%.

Consider `O=C(NCCc1ccccc1)Oc1ccc(C2=NCCS2)cc1`, for which the figures for the IC50 in [5] and in assay [2] were 28000 nM and 38 nM, respectively.

`CCNC(=O)Oc1ccc(C2=NCCS2)cc1`: the residual activity in assay [6] was 12%. Besides, the IC50 in assay [5] worked out at 102000 nM; in assay [2], 15000 nM.

With `CC(C)(C)NC(=O)Oc1ccc(C2=NCCS2)cc1`, the IC50 in assay [2] amounted to 7000 nM. Also, the inhibition result in [3] is “inactive”.

`CCCCCCNC(=O)Oc1ccc(C(=O)OC)cc1C`: inhibition in assay [2] was half-maximal at 55 nM (IC50).

Regarding `CCCCCCCCCCCCNC(=O)Oc1ccc(C(=O)OC)cc1`, the midpoint of inhibition in [5], the IC50, lay at 2800 nM.

In the case of `CCCCNC(=O)Oc1ccccc1-c1csnn1`, the inhibition entry in [4] was “inactive”.

Compound `O=C(NC1CCCC1)Oc1ccc(-c2csnn2)cc1` gave an IC50 in [2] of 20 nM.

Take `CCCCNC(=O)Oc1ccc(C2=NCCO2)cc1`: the results for the 50% inhibitory concentration (IC50) in [5] and in assay [2] were 34000 nM and 120 nM, respectively.

With `Cc1ccccc1CNC(=O)Oc1ccc(C2=NCCO2)cc1`, the residual activity in [6] is 12%. The IC50 in assay [5] is 35000 nM; in assay [2] it was 34 nM.

In assay [2], `CCCCCCNC(=O)Oc1ccc(C(=O)OC)cc1I` showed an IC50 of 24 nM.

For `COc1ccc(CNC(=O)Oc2ccc(C3=NCCS3)cc2)cc1`, the residual activity in [6] was 21%. The IC50 in assay [5] came to 46000 nM; in assay [2], 320 nM.

Take `CCCCNC(=O)Oc1cccc(-c2csnn2)c1`: the IC50 in [2] stood at 6.9 nM.

With `O=C(NC1CCCC1)Oc1ccc(C2=NCCO2)cc1`, in assay [6], the residual activity was 21%. For the same compound, the IC50 in assay [5] was 11000 nM; in [2] it was 100 nM.

With `CCCCCCNC(=O)Oc1ccc(Br)cc1`, the residual activity in assay [6] is 16%.

`CCCCCCNC(=O)Oc1ccccc1` yielded an inhibition in [3] of 41%.

As to `CCCCNC(=O)Oc1ccc([N+](=O)[O-])cc1`, the inhibition in assay [4] was determined as 16%.

In the case of `O=C(NC1CCCCC1)Oc1ccc(-c2csnn2)cc1`, the midpoint of inhibition in assay [2], the IC50, lay at 21 nM. The compound also yielded an inhibition in assay [3] of 28%.

Take `O=C(NCc1ccccc1)Oc1ccc(C2=NCCS2)cc1`: the IC50 stood at 42000 nM in [5] and 290 nM in assay [2].

Regarding `CCCCCCNC(=O)Oc1ccc(C(=O)OC)cc1OC`, the IC50 in [2] turned out to be 5.5 nM.

Turning to `Cc1ccc(CNC(=O)Oc2ccc(C3=NCCO3)cc2)cc1`, the residual activity in assay [6] worked out at 6%. For the same compound, the IC50 worked out at 125000 nM in [5] and 180 nM in [2].

Take `CCCCNC(=O)Oc1ccc(C(=O)OC)cc1`: in assay [4], the inhibition was determined as 35%.

In the case of `Cc1ccc(CNC(=O)Oc2ccc(C3=NCCS3)cc2)cc1`, the IC50 in assay [5] was determined as 94000 nM; in assay [2] it was 280 nM.

In the case of `CCCCCCNC(=O)Oc1ccc(C(=O)OC)cc1`, the midpoint of inhibition in assay [5], the IC50, lay at 35000 nM.

Compound `CCCCCCCCCCCCNC(=O)Oc1ccc(C2=NCCS2)cc1` had an IC50 in assay [2] of 6.3 nM.

As for `CCCCCCNC(=O)Oc1c(C(C)(C)C)cc(C(=O)OC)cc1C(C)(C)C`, the inhibition in assay [4] worked out at 4%.

Consider `NC(=O)c1cccc(-c2cccc(OC(=O)NC3CCCCC3)c2)c1`, for which the result in [7] was Active. In [8], this compound came in with an inhibition of 30%.

In [4], `CCCCCCNC(=O)Nc1ccc(-c2csnn2)cc1` registered an inhibition of 9%. Moreover, in assay [3], the inhibition result was “inactive”.

Compound `CCCCC/C=C\C/C=C\C/C=C\C/C=C\CCCCN1C(=O)C=CC1=O` displayed an IC50 in assay [9] of 140 nM.

Take `CCCCNC(=O)Oc1ccc(OC)cc1`: the inhibition in [4] worked out at 5%.

In the case of `CCCNC(=O)Oc1ccc(C2=NCCS2)cc1`, the residual activity in assay [6] turned out to be 6%. Besides, the figures for the IC50 in assay [5] and in [2] were 46000 nM and 1700 nM, respectively.

In the case of `CCCCNC(=O)Oc1ccc(C2=NCCS2)cc1`, the results for the IC50 in assay [5] and in assay [2] were 31000 nM and 520 nM, respectively. In [10], the residual activity was 54%.

For `O=C(Nc1ccc(-c2ccccc2)cc1)OC1CCCCC1`, the IC50 in [11] is 17000 nM; in assay [2], 108000 nM.

Consider `Cc1ccccc1CNC(=O)Oc1ccc(C2=NCCS2)cc1`, for which the IC50 in assay [5] was 46000 nM; in assay [2], 62 nM.

As to `CCCCCCNC(=O)Oc1ccc(-c2csnn2)cc1`, the IC50 was found to be 11000 nM in [5] and 19 nM in assay [2].

Take `CCCCCCNC(=O)Oc1ccc(C)cc1`: the inhibition in [4] is 27%.

With `O=C(NC1CCCC1)Oc1ccc(C2=NCCS2)cc1`, the values for the IC50 in assay [5] and in [2] were 11000 nM and 130 nM, respectively.

For the compound `CCCCNC(=O)Oc1ccc(-c2csnn2)cc1`, the residual activity in [6] turned out to be 22%. The compound also had an IC50 in [2] of 160 nM. This compound also came in with an inhibition in assay [3] of 46%.

Regarding `O=C(NCc1ccccc1)Oc1ccc(-c2csnn2)cc1`, the residual activity in assay [6] is 22%. In [2], this compound came in with an IC50 of 44 nM.

`CCCCCCCCCCCCNC(=O)Oc1cccc(-c2csnn2)c1`: in [6], the residual activity came to 13%. 0.24 nM corresponded to half-maximal inhibition in assay [2] (IC50). For the same compound, the inhibition in assay [12] came to 57%.

In assay [5], `O=C(NC1CCCCC1)Oc1ccc([N+](=O)[O-])cc1` displayed an IC50 of 19000 nM. The inhibition in assay [4] stood at 25%.

Regarding `O=C(NC1CCCCC1)Oc1ccc(C2=NCCS2)cc1`, the IC50 is 27000 nM in assay [5] and 100 nM in assay [2].

Values taken from ChEMBL document CHEMBL1152901, “The synthesis and biological evaluation of para-substituted phenolic N-alkyl carbamates as endocannabinoid hydrolyzing enzyme inhibitors” (Eur J Med Chem, 2009).
